The values below come from ChEMBL document CHEMBL1139442, “Pyrrolobenzimidazoles linked to heterocycles and peptides. Design of DNA base pair specific phosphate hydrolyzing agents and novel cytotoxic agents” (2004).

For one experiment, the system named is Nucleic Acid. In words: DNA alkylation ability was determined. Format: functional. The following applies: Bos taurus. In outline:
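Bulk alkylation of calf thymus DNA. Drug (0.004 mmol) in DMSO was added, sealed and degassed under argon. The mix was reduced by H2 purge over Pd/C until colourless, argon-purged, then held at 30 °C for 24 h. After catalyst removal, DNA was ethanol/ammonium acetate precipitated at −20 °C for 16 h, pelleted, redissolved and reprecipitated.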

Experiment [1] addresses NAD(P)H dehydrogenase [quinone] 1 (Homo sapiens) (UniProt P15559). Put plainly: Substrate specificity for human DT-diaphorase was determined.
For experiment [2], the system named is Panel melanoma (Carcinoma cell lines). Put plainly: Cytostatic activity against human melanoma cell lines was determined. Format: functional. Summed up: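 Tested in the NCI In Vitro Cell Line Screening Project, 60 human tumour lines. Cytostatic read-outs are GI50 (50% growth inhibition) and TGI (total growth inhibition).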
Experiment [3] shares this test system. Put plainly: Cytotoxic activity against human melanoma cell lines was determined. Further details: unit not given here. Format: functional. Summed up:
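Tested in the NCI In Vitro Cell Line Screening Project, 60 human tumour lines. Cytotoxic read-out is LC50, the concentration giving 50% cell kill.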

Sequence of NAD(P)H dehydrogenase [quinone] 1 (Homo sapiens) (P15559 whole entry): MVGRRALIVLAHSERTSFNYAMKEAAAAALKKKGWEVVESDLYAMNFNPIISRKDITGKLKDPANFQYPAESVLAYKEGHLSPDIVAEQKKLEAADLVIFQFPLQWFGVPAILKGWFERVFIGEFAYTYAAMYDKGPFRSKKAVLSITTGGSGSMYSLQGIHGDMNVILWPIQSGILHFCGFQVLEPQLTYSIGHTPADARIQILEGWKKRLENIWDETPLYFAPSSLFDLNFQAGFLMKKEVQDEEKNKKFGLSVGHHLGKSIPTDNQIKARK

Turning to `CC1=C(N2CC2)C(=O)c2nc3n(c2C1=O)CCC3NC(=O)c1ccncc1` (stereo not given), the DNA alkylation with Nucleic Acid stood at 79%. The k cat/Km in experiment [1] is 0.00033 M⁻¹ s⁻¹. Moreover, in experiment [2], the “log GI50 range” value came out at 1.96 and the “log TGI range” value is listed as 2.5. Besides, in experiment [3], the LC50 stood at 2.35.
Take `CC1=C(N2CC2)C(=O)c2nc3n(c2C1=O)CC[C@@H]3NC(=O)C1CCCN1` (stereo not given in full): in experiment [2], the “log GI50 range” value was found to be 3.34 and the “log TGI range” value stood at 2.8. Further, in experiment [3], the LC50 stood at 2.27.
For the compound `CC1=C(N2CC2)C(=O)c2nc3n(c2C1=O)CC[C@@H]3NC(=O)[C@@H](Cc1ccccc1)NC(=O)[C@H](N)Cc1ccccc1`, in experiment [2], the “log GI50 range” value was 2.42 and the “log TGI range” value is given as 4. In experiment [3], this compound had an LC50 of 4.
In turn, `CC1=C(N2CC2)C(=O)c2nc3n(c2C1=O)CCC3NC(=O)Cc1ccncc1` (stereo not given) came in with a DNA alkylation in the experiment with Nucleic Acid of 35%.
As to `CC1=C(N2CC2)C(=O)c2nc3n(c2C1=O)CC[C@@H]3NC(=O)[C@H](N)Cc1ccccc1`, in experiment [2], the “log GI50 range” value was determined as 1.69 and the “log TGI range” value is given as 4. Moreover, the LC50 in experiment [3] is on record as 4.
`CCCCC(=O)NC1CCn2c1nc1c2C(=O)C(C)=C(N2CC2)C1=O` (stereo not given): the DNA alkylation in the experiment with Nucleic Acid worked out at 9%.
The same measure, in the same setting: with `CC1=C(N2CC2)C(=O)c2nc3n(c2C1=O)CCC3N` (stereo not given) the figure was 100%; with `CCC(=O)NC1CCn2c1nc1c2C(=O)C(C)=C(N2CC2)C1=O` (stereo not given), 0%.
Same read-out and setting: next, `CC1=C(N2CC2)C(=O)c2nc3n(c2C1=O)CCC3NC(=O)c1cccnc1` (stereo not given): 20%; `CC1=C(N2CC2)C(=O)c2nc3n(c2C1=O)CCC3NC(=O)c1ccnc2ccccc12` (stereo not given): 10%.
